Here are results for 3 molecules from ChEMBL document CHEMBL1135477, “Antifungal agents. 10. New derivatives of 1-[(aryl)[4-aryl-1H-pyrrol-3-yl]methyl]-1H-imidazole, synthesis, anti-candida activity, and quantitative structure-analysis relationship studies” (J Med Chem, 2002).

Molecules are shown by their SMILES. Converted amounts (≈) assume the structure as drawn.

What all share (assay type): functional
The target in data set [1] is Lanosterol 14-alpha demethylase (Candida albicans (strain SC5314 / ATCC MYA-2876) (Yeast), UniProt P10613). The data set can be described thus: Anticandida activity- (MIC90 compound) / (MIC90 bifonazole).
In data set [2] the test system is Candida albicans. Nature of the data set: In vitro antifungal activity against 40 strains of Candida albicans at pH 5.8; (range is from 2 to 128). A digest of the protocol: (§1)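 Broth serial-dilution MIC against 40 clinical C. albicans isolates from hospitalized patients, grown in Sabouraud broth at pH 7.2 or 5.8. Cells were pre-grown 18 h at 37 °C, inoculated at 10³/mL, and read at 24 h, 37 °C. Doubling dilutions ran 0.25–256 μg/mL from a DMSO/water solution. MIC was the lowest concentration with no visible growth against a DMSO/water blank.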

Data set [3] concerns Candida albicans. Nature of the data set: In vitro antifungal activity against 40 strains of Candida albicans at pH 7.2. In outline:
as §1

Data set [4] relates to Candida. The data set can be described thus: Tested In vitro for antifungal activity against Candida species. at pH 7.2; (percent of resistant species at 256 ug/mL). A digest of the protocol:
(§2)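 Broth serial-dilution test in Sabouraud broth at pH 7.2 or 5.8, against 3 fresh clinical non-albicans isolates (two C. glabrata, one C. krusei). Inocula were 10³/mL, pre-grown 18 h at 37 °C. Compound was twofold-diluted over 0.25–256 µg/mL and read at 24 h, 37 °C for visible growth.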

In data set [5] the test system is Candida. The data set can be described thus: Tested In vitro for antifungal activity against Candida species. at pH 7.2. A digest of the protocol:
(§3)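 Liquid serial-dilution MIC against 3 freshly isolated clinical Candida strains (two C. glabrata, one C. krusei) in Sabouraud broth at pH 7.2 or 5.8. Inoculum was 10³/mL after 18 h pre-culture at 37 °C, read at 24 h, 37 °C. Range was 0.25–256 μg/mL. Endpoint was no visible growth versus a DMSO/water blank.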

The test system of data set [6] is Candida albicans. Nature of the data set: In vitro antifungal activity against 40 strains of Candida albicans at pH 5.8; (percent of resistant species at 256 ug/mL). A digest of the protocol:
(§4)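 Broth serial-dilution test in Sabouraud broth at pH 7.2 or 5.8, against 40 fresh clinical C. albicans isolates from hospitalized patients. Inocula were 10³/mL, pre-grown 18 h at 37 °C in Sabouraud dextrose broth. Compound from a DMSO/water stock was twofold-diluted over 0.25–256 µg/mL. Visible growth was read at 24 h, 37 °C.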

Data set [7] deals with Candida. Nature of the data set: Tested In vitro for antifungal activity against Candida species. at pH 7.2; (range is from 8 to 128). In outline: as §3
The test system of data set [8] is Candida. The data set can be described thus: Tested in vitro for antifungal activity against Candida species. at pH 5.8 (range is from 16 to 256). In outline:
as §3

Data set [9] has as its system Candida albicans. Nature of the data set: In vitro antifungal activity against 40 strains of Candida albicans at pH 5.8. A digest of the protocol:
as §1

For data set [10], the system named is Candida albicans. The data set can be described thus: In vitro antifungal activity against 40 strains of Candida albicans at pH 7.2; (percent of resistant species at 256 ug/mL). A digest of the protocol:
as §4

Data set [11] has as its system Candida albicans. Nature of the data set: In vitro antifungal activity against 40 strains of Candida albicans at pH 7.2; minimum inhibitory concentration (range is from 2 to 256). In outline: as §1
Data set [12] has as its system Candida. Nature of the data set: Tested in vitro for antifungal activity against Candida species. at pH 5.8 (percent of resistant species at 256 ug/mL). In outline:
as §2

In data set [13] the test system is Candida. Nature of the data set: Tested in vitro for antifungal activity against Candida species. at pH 5.8. In outline: as §3
In data set [14] the test system is Candida albicans. The data set can be described thus: In vitro antifungal activity against 40 strains of Candida albicans at pH 5.8; (range is from 32 to 256). A digest of the protocol:
as §1

Data set [15] has as its system Candida albicans. Nature of the data set: IIn vitro antifungal activity against 40 strains of Candida albicans at pH 7.2; minimum inhibitory concentration (range is from 16 to 256). In outline: as §1
In data set [16] the test system is Candida. Nature of the data set: Tested in vitro for antifungal activity against Candida species. at pH 5.8; value ranges from 128 to >256. In outline:
(§5)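 Fresh clinical isolates (two C. glabrata, one C. krusei) were pre-grown 18 h at 37 °C in Sabouraud dextrose broth. Broth double-dilution was run in Sabouraud broth at pH 5.8 or 7.2 over 0.25–256 µg/mL from a DMSO/water stock, with 10³/mL inoculum.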

Data set [17] concerns Candida. Nature of the data set: Tested in vitro for antifungal activity against Candida species. at pH 5.8; value ranges from 256 to >256. In outline:
as §5

For data set [18], the system named is Candida. The data set can be described thus: Tested In vitro for antifungal activity against Candida species. at pH 7.2; value ranges from 256 to >256. In outline:
as §3

For data set [19], the system named is Candida albicans. Nature of the data set: In vitro antifungal activity against 40 strains of Candida albicans at pH 7.2; minimum inhibitory concentration ( range is from 32 to 128). In outline: as §1
Data set [20] relates to Candida albicans. Nature of the data set: In vitro antifungal activity against 40 strains of Candida albicans at pH 5.8; value ranges from 128 to >256. A digest of the protocol:
as §1

Lanosterol 14-alpha demethylase, sequence (P10613 whole entry): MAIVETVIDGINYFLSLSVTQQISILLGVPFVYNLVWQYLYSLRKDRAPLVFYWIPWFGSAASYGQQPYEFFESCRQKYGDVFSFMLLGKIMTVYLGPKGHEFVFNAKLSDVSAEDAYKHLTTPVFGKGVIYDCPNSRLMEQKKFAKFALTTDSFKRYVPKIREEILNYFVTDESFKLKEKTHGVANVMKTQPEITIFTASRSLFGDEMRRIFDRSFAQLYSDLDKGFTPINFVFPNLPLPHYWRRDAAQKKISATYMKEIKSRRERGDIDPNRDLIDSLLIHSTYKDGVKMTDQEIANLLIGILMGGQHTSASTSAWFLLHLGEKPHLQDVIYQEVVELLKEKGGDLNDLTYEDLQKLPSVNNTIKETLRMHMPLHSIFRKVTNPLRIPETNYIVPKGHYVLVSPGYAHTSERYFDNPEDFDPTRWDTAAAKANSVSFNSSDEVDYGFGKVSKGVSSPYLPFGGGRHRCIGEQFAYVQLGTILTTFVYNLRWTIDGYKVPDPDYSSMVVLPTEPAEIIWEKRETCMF

`O=[N+]([O-])c1ccc(-c2c[nH]cc2[C@@H](c2ccc(Cl)cc2Cl)n2ccnc2)cc1`: the Ratio in data set [1] is recorded as 1.5. The Range in data set [2] was 128 µg/mL; in [7], 128 µg/mL; in [8], 256 µg/mL; in [11] it was 256 µg/mL. For the same molecule, the MIC in data set [3] stood at 14.7 µg/mL (≈ 35.6 µM); in [5] it was 56 µg/mL (≈ 136 µM); in data set [9] it was 15 µg/mL (≈ 36.4 µM); in data set [13], 133 µg/mL (≈ 323 µM). The MIC50 worked out at 8 µg/mL (≈ 19.4 µM) in [3], 32 µg/mL (≈ 77.4 µM) in data set [5], 8 µg/mL (≈ 19.4 µM) in data set [9] and 128 µg/mL (≈ 310 µM) in data set [13]. Moreover, the MIC90 in data set [3] turned out to be 8 µg/mL (≈ 19.4 µM); in data set [5], 128 µg/mL (≈ 310 µM); in data set [9] it was 8 µg/mL (≈ 19.4 µM); in data set [13], 256 µg/mL (≈ 619 µM). Besides, the Resistance in [4], in data set [6], in data set [10] and in data set [12] was 0% in each case.
In the case of `Oc1ccc(-c2c[nH]cc2[C@@H](c2ccc(Cl)cc2Cl)n2ccnc2)cc1`, the Ratio in data set [1] was found to be 26. In addition, the Range in data set [14] is 256 µg/mL; in data set [15] it was 256 µg/mL; in [5] it was 256 µg/mL; in data set [16] it was more than 256 µg/mL. Besides, the MIC came out at 77.8 µg/mL (≈ 202 µM) in data set [3], 256 µg/mL (≈ 666 µM) in [5], 150 µg/mL (≈ 390 µM) in [9] and 128 µg/mL (≈ 333 µM) in data set [13]. Besides, the MIC50 in data set [3] was 16 µg/mL (≈ 41.6 µM); in data set [5], 256 µg/mL (≈ 666 µM); in data set [9] it was 32 µg/mL (≈ 83.3 µM); in [13], more than 256 µg/mL. Besides, the MIC90 in [3] was 256 µg/mL (≈ 666 µM); in data set [5], 256 µg/mL (≈ 666 µM); in data set [9], 128 µg/mL (≈ 333 µM); in data set [13] it was more than 256 µg/mL. Besides, the Resistance in data set [4] was 0%; in data set [6], 26%; in [10], 0%; in [12], 67%.
As for `Nc1ccc(-c2c[nH]cc2[C@@H](c2ccc(Cl)cc2Cl)n2ccnc2)cc1`, the Ratio in data set [1] was determined as 52. Also, the Range is more than 256 µg/mL in data set [17], more than 256 µg/mL in data set [18], 128 µg/mL in data set [19] and more than 128 µg/mL in data set [20]. Moreover, the MIC in [3] was 85 µg/mL (≈ 222 µM); in [5] it was 256 µg/mL (≈ 668 µM); in data set [9], 219 µg/mL (≈ 572 µM); in [13] it was 256 µg/mL (≈ 668 µM). Moreover, the MIC50 in data set [3], in [5], in data set [9] and in [13] was more than 256 µg/mL in each case. Further, the MIC90 in [3], in data set [5], in [9] and in data set [13] was more than 256 µg/mL each time. Further, the Resistance is reported as 67% in [4], 80% in data set [6], 54% in [10] and 67% in data set [12].

In general, MIC refers to the least concentration at which growth counts as inhibited. The term MIC50 denotes an inhibitory concentration at the 50% level, which refers to growth in some studies and to a panel of isolates in others. As usually defined, the MIC90 is an inhibitory concentration at the 90% level, which refers to growth in some studies and to a panel of isolates in others. A low value points to greater potency.
